Measured values reported in ChEMBL document CHEMBL2331221, “Potent elastase inhibitors from cyanobacteria: structural basis and mechanisms mediating cytoprotective and anti-inflammatory effects in bronchial epithelial cells” (J Med Chem, 2013).
The source made the active and inactive calls. The calls are words filed in the database; no cut-off is given here.

Columns and labels:
[1] = target: T1, Neutrophil elastase (Homo sapiens) (UniProt P08246); settings: BEAS2B, 100 uM
T1 sequence (whole entry): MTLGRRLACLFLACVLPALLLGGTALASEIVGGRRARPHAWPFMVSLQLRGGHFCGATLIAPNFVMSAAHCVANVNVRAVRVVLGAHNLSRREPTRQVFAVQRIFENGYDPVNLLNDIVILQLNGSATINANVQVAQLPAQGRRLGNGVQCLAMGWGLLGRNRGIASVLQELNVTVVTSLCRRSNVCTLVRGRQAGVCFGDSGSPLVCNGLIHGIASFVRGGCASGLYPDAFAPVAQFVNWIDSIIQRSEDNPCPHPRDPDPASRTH

[2] = target: Kallikrein-1 (Homo sapiens) (UniProt P06870); test: Inhibition of Kallikrein-1 (unknown origin) using Z-GPR-AMC substrate assessed as residual activity at 10 uM incubated for 15 mins prior to substrate addition measured for 2 hrs
Kallikrein-1 (Homo sapiens), sequence (P06870 25-262 limits assumed): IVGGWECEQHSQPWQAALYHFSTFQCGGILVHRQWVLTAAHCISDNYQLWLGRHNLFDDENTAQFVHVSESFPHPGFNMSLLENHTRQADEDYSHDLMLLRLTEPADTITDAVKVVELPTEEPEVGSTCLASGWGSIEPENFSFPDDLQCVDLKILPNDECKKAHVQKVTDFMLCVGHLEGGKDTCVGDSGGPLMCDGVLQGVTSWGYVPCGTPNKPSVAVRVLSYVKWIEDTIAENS
Procedure, shortened: (§1)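 Protease panel screen: enzyme and test inhibitor preincubated 15 min in the enzyme's reaction buffer, then substrate added. Reaction followed for 2 h, and activity was taken from the initial linear portion of the progress-curve slope. Enzyme, substrate, buffer and detection conditions for each target are given only in the paper's supporting table.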

[3] = Inhibition of Thrombin alpha (unknown origin) using H-D-CHA -Ala-Arg-AMC.2AcOH substrate incubated for 15 mins prior to substrate addition measured for 2 hrs; design: species or system Homo sapiens
Procedure, shortened: (§2)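 Protease panel screen: enzyme and inhibitor preincubated 15 min in reaction buffer, then substrate added; reaction followed for 2 h and the initial linear part of the progress curve used for activity. Enzyme, substrate, buffer and detection details are given only in a supporting table.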

[4] = target: T1, Neutrophil elastase (Homo sapiens); settings: 10 uM
[5] = target: Plasma kallikrein (Homo sapiens) (UniProt P03952); test: Inhibition of Plasma Kallikrein (unknown origin) using Z-FR-AMC substrate assessed as residual activity at 10 uM incubated for 15 mins prior to substrate addition measured for 2 hrs
Plasma kallikrein (Homo sapiens), sequence (P03952 20-390 limits assumed): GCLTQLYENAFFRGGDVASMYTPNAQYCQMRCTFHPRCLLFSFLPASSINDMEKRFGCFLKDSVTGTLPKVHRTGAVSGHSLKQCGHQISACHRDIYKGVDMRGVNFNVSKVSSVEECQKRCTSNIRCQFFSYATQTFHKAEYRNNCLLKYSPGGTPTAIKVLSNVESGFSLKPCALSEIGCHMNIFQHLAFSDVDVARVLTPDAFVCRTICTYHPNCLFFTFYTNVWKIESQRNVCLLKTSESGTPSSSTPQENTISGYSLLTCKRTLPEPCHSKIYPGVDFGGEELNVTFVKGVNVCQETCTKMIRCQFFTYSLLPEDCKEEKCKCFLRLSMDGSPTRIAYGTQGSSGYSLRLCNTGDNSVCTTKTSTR
Plasma kallikrein (Homo sapiens), sequence (P03952 391-638 limits assumed): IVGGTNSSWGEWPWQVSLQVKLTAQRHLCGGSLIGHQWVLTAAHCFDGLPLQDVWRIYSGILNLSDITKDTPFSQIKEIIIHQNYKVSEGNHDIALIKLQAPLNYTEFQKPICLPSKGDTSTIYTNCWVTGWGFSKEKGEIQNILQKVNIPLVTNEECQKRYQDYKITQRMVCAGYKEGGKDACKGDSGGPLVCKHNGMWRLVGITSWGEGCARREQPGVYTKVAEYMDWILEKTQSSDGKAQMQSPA
Procedure, shortened: as §2

[6] = target: Disintegrin and metalloproteinase domain-containing protein 10 (Homo sapiens) (UniProt O14672); test: Inhibition of ADAM10 (unknown origin) using MCA-PLAQAV-Dpa-RSSSR-[…] substrate assessed as residual activity at 10 uM incubated for 15 mins prior to substrate addition measured for 2 hrs
Disintegrin and metalloproteinase domain-containing protein 10 (Homo sapiens), sequence (O14672 whole entry, the tested form may be a part): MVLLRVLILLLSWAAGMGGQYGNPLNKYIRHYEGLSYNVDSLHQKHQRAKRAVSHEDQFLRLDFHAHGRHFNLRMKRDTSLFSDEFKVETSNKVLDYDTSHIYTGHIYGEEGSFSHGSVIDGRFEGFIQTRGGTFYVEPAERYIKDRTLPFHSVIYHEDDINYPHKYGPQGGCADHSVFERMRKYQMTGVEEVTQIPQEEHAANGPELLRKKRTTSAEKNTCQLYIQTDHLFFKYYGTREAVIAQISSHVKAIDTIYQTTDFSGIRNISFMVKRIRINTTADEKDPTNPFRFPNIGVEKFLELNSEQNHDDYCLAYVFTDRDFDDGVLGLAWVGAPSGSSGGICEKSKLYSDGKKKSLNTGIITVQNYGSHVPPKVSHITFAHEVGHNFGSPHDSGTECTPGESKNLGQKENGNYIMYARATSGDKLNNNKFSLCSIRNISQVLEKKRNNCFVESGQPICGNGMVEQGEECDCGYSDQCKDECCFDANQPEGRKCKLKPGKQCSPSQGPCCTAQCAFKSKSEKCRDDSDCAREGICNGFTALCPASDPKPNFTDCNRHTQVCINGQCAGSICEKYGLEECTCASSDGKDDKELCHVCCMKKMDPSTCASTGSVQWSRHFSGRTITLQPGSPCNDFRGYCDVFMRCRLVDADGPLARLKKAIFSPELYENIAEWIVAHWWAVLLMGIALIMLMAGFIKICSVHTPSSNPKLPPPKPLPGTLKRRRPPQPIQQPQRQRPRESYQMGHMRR
Procedure, shortened: as §1

[7] = Inhibition of human pancreatic chymotrypsin assessed as proteolysis using N-succinyl-Ala-Ala-Pro-Phe-p-nitroanilide substrate incubated for 30 mins prior to substrate addition
[8] = target: Cathepsin G (Homo sapiens) (UniProt P08311); test: Inhibition of Cathepsin G (unknown origin) using Suc-AAPF-AMC substrate assessed as residual activity at 10 uM incubated for 15 mins prior to substrate addition measured for 2 hrs
Cathepsin G (Homo sapiens), sequence (P08311 whole entry): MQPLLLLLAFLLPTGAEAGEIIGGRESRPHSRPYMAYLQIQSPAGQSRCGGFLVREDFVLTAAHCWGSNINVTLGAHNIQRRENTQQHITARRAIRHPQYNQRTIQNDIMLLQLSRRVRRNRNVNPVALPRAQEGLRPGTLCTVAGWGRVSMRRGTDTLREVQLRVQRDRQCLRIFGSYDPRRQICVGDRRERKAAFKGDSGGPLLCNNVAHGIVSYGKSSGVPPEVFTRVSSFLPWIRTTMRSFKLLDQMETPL
Procedure, shortened: as §1

[9] = target: Vitamin K-dependent protein C (Homo sapiens) (UniProt P04070); test: Inhibition of Activated Protein C (unknown origin) using Boc-DVLR-ANSNH-C4H9 substrate assessed as residual activity at 10 uM incubated for 15 mins prior to substrate addition measured for 2 hrs
Procedure, shortened: as §1

[10] = target: T1, Neutrophil elastase (Homo sapiens); settings: 10 uM; remark: listed apart in the source
[11] = target: Dipeptidyl peptidase 8 (Homo sapiens) (UniProt Q6V1X1); test: Inhibition of DPP8 (unknown origin) using H-GP-AMC substrate assessed as residual activity at 10 uM incubated for 15 mins prior to substrate addition measured for 2 hrs
Procedure, shortened: as §1

[12] = target: Dipeptidyl peptidase 4 (Homo sapiens) (UniProt P27487); test: Inhibition of DPP4 (unknown origin) using H-GP-AMC substrate assessed as residual activity at 10 uM incubated for 15 mins prior to substrate addition measured for 2 hrs
Dipeptidyl peptidase 4 (Homo sapiens), sequence (P27487 whole entry, looked up): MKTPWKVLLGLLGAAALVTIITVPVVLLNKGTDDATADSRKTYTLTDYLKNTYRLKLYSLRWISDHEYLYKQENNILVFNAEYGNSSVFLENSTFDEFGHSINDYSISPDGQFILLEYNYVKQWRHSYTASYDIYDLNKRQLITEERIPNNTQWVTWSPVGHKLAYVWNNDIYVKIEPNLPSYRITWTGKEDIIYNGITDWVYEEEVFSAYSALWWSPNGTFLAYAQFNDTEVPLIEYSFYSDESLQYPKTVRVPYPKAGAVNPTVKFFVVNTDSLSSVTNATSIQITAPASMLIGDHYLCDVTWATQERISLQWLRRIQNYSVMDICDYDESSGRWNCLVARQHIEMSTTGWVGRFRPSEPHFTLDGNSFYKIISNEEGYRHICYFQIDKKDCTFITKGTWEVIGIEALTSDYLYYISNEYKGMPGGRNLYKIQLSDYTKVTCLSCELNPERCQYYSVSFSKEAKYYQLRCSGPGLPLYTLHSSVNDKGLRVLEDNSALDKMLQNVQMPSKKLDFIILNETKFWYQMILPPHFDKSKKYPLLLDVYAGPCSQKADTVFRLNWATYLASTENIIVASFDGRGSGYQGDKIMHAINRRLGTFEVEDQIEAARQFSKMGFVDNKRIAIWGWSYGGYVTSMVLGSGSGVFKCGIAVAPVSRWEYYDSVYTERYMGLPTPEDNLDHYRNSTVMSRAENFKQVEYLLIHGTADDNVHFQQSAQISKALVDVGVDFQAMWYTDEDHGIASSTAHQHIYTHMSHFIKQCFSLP
Procedure, shortened: as §1

[13] = target: Cathepsin K (Homo sapiens) (UniProt P43235); test: Inhibition of Cathepsin K (unknown origin) using Z-GPR-AMC substrate assessed as residual activity at 10 uM incubated for 15 mins prior to substrate addition measured for 2 hrs
Cathepsin K (Homo sapiens), sequence (P43235 whole entry): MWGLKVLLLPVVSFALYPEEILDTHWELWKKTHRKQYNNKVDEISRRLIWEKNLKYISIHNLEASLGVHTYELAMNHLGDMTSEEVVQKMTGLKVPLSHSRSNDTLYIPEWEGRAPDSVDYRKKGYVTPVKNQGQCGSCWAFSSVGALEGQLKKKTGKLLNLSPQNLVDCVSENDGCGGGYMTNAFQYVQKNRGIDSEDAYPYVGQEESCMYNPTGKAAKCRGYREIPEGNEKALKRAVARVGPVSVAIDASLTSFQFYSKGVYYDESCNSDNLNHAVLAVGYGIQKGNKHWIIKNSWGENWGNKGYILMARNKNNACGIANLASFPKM
Procedure, shortened: as §1

Chymase = Chymase (Homo sapiens, UniProt P23946); test: Inhibition of Chymase (unknown origin) using Suc-AAPF-AMC substrate incubated for 15 mins prior to substrate addition measured for 2 hrs
Chymase, sequence (P23946 whole entry): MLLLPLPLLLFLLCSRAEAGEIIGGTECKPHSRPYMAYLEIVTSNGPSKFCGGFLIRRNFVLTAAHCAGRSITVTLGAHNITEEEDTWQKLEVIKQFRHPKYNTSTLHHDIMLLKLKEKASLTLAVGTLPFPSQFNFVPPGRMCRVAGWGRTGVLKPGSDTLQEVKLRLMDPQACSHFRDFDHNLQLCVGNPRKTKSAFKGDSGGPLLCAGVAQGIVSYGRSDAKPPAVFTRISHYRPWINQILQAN
Procedure, shortened: as §1

[14] = target: Tryptase beta-2 (Homo sapiens) (UniProt P20231); test: Inhibition of Tryptase beta2 (unknown origin) using Z-GPR-AMC substrate assessed as residual activity at 10 uM incubated for 15 mins prior to substrate addition measured for 2 hrs
Tryptase beta-2 (Homo sapiens), sequence (P20231 whole entry, looked up): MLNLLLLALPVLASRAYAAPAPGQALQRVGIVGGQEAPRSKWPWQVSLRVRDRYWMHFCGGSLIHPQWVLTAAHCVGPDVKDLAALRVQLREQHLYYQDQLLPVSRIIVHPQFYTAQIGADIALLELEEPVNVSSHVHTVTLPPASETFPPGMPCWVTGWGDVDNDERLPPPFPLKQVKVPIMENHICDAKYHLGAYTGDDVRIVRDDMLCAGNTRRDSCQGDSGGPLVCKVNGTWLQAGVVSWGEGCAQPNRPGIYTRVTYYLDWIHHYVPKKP

[15] = target: Cathepsin E (Homo sapiens) (UniProt P14091); test: Inhibition of Cathepsin E (unknown origin) using MCA-KPILFFRLK(Dnp)-D-R-NH2 substrate assessed as residual activity at 10 uM incubated for 15 mins prior to substrate addition measured for 2 hrs
Cathepsin E (Homo sapiens), sequence (P14091 whole entry): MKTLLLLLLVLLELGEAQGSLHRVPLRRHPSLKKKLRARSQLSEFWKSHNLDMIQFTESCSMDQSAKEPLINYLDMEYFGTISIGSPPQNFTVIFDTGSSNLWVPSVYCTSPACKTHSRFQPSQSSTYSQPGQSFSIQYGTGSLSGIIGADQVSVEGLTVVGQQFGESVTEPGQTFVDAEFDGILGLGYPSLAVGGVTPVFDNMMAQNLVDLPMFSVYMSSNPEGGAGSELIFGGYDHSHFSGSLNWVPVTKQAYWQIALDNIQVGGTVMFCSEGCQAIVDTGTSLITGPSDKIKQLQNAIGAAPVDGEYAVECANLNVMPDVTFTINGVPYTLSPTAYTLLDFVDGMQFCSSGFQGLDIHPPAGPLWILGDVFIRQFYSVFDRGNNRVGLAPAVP
Procedure, shortened: as §1

[16] = target: Beta-secretase 1 (Homo sapiens) (UniProt P56817); test: Inhibition of BACE1 (unknown origin) using MCA-SEVNLDAEFRK(Dnp)-RR-NH2 substrate assessed as residual activity at 10 uM incubated for 15 mins prior to substrate addition measured for 2 hrs
Procedure, shortened: as §1

Tryptase gamma = Tryptase gamma (Homo sapiens, UniProt Q9NRR2); test: Inhibition of Tryptase gamma1 (unknown origin) using Z-GPR-AMC substrate assessed as residual activity at 10 uM incubated for 15 mins prior to substrate addition measured for 2 hrs
Procedure, shortened: as §2

[17] = target: Cathepsin B (Homo sapiens) (UniProt P07858); test: Inhibition of Cathepsin B (unknown origin) using Z-FR-AMC substrate assessed as residual activity at 10 uM incubated for 15 mins prior to substrate addition measured for 2 hrs
Procedure, shortened: as §1

[18] = target: Dipeptidyl peptidase 9 (Homo sapiens) (UniProt Q86TI2); test: Inhibition of DPP9 (unknown origin) using H-GP-AMC substrate assessed as residual activity at 10 uM incubated for 15 mins prior to substrate addition measured for 2 hrs
Dipeptidyl peptidase 9 (Homo sapiens), sequence (Q86TI2 2-863 limits assumed): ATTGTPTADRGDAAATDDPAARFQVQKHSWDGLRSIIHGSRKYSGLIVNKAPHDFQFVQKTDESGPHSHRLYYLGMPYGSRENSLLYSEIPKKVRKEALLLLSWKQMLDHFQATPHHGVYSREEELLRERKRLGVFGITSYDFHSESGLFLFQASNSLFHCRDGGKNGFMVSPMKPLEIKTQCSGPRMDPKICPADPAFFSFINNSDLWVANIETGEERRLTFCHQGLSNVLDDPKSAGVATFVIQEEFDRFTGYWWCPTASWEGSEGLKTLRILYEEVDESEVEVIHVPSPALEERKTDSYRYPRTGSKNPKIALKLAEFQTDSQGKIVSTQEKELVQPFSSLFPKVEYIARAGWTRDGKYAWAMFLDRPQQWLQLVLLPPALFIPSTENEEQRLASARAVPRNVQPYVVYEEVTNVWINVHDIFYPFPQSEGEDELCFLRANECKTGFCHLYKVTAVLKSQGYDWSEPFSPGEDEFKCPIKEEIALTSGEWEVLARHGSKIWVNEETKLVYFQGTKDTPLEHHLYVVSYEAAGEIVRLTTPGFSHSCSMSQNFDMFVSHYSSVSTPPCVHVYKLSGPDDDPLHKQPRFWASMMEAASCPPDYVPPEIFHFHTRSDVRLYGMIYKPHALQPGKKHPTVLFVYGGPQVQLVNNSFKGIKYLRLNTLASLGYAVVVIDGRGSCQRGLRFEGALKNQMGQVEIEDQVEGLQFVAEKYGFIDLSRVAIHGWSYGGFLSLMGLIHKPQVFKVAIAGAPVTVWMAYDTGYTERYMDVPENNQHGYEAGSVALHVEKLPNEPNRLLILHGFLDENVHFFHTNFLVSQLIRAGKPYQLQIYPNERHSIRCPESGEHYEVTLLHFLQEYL
Procedure, shortened: as §1

[19] = target: T1, Neutrophil elastase (Homo sapiens); settings: 10 uM; remark: listed apart in the source
[20] = target: T1, Neutrophil elastase (Homo sapiens); settings: BEAS2B, 10 uM

SMILES: C/C=C1\NC(=O)[C@@H](NC(=O)[C@@H](NC(=O)[C@@H](COS(=O)(=O)[O-])OC)C(C)C)[C@@H](C)OC(=O)[C@H]([C@H](C)CC)NC(=O)[C@H](Cc2ccccc2)N(C)C(=O)[C@H](Cc2ccccc2)N2C(=O)[C@H](CC[C@H]2O)NC1=O.[Na+] [Symplostatin 5]
- inhibition [1]: inactive
- Activity [2]: 100%
- pIC50 [3]: > 5
- inhibition [4]: Active
- Activity [5]: 50%
- Activity [6]: 100%
- IC50 [7]: > 10 µM
- Activity [8]: 50%
- Activity [9]: 100%
- inhibition [10]: inactive
- Activity [11]: 100%
- Activity [12]: 100%
- Activity [13]: 100%
- IC50 (Chymase): < 10 µM
- Activity [14]: 100%
- Activity [15]: 100%
- Activity [16]: 100%
- Activity (Tryptase gamma): 100%
- Activity [17]: 100%
- Activity [18]: 100%
- inhibition [19]: Active
- inhibition [20]: Active
